Source: PubChem (Broad Institute)
DENV2 CPE rescue = DENV2-induced cell death inhibition | DENV2-infected cells, cytopathic effect rescue, plate reader | CPE inhibition, % at 9.99 µM | actives 1.7% (n = 350,000); in the data active = CPE inhibition above about 20%, passing the limit was not always enough; inconclusive = no clear call, values can overlap the other calls; tested in BHK-21 cells;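 also: 0% = median of neutral control wells and 100% = median of positive control wells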
S100A4 inh HTS = blocks human S100A4 binding to myosin IIA peptide | AID 652163 | actives 0.14% (n = 360,000) | inhibition, % at 10.7 µM | S100A4/TAMRA-MyoIIA peptide fluorescence polarization;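 active = mean inhibition of at least 70% across replicates, with every replicate also reaching that level; inconclusive = mean inhibition reaches 70% but some replicates fall short; inactive = mean inhibition below 70%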
Target sequence (P26447 whole entry, looked up): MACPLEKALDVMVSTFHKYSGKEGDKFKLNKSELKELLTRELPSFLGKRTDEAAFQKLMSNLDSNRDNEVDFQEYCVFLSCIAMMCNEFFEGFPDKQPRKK
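Test system – S100A4 monomer (human) · Compound – single-point compound testing · Schedule – 5 min incubation before reading · Probe or stimulus – TAMRA-labelled myosin IIA heavy-chain peptide probe, 5 nM · Benchmarks – neutral control DMSO, positive control TFP · Medium – Calcium-containing HEPES buffer, pH 7.2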
CAL PDZ FP-1 = blocks peptide binding to human CAL PDZ domain | actives 0.02% (n = 330,000) | AID 504414 | inhibition, % at 20 µM | Q9HD26 | purified CAL PDZ, TMR-peptide fluorescence polarization, 1 h;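 active = highest replicate inhibition of at least 40%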;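 also: plate controls were DMSO neutral control wells for no effect and unlabeled competitor peptide control wells for full effect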
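Read-out basis: mP drop reported as inhibition | Assay system: Tagged CAL PDZ protein CerCALP, purified | Benchmarks: Unlabelled peptide for full inhibition, DMSO wells as neutral | Schedule: 1 h incubation at room temperature before polarization reading | Buffer or medium: Sodium phosphate/NaCl buffer pH 7.4 with TCEP, IgG, Thesit | Doses: Single point, 20 µM | Measured by: Fluorescence polarization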
SIRT5 block = sirtuin-5 (human) deacylase inhibition. Q9NXA8. Purified SirT5, succinyl-peptide AMC, trypsin-coupled fluorescence. inhibition, % at 15 µM. actives 1.1% (n = 330,000); in the data active = inhibition above about 15%; inconclusive = no clear call, values can overlap the other calls
Target sequence (Q9NXA8 whole entry, looked up): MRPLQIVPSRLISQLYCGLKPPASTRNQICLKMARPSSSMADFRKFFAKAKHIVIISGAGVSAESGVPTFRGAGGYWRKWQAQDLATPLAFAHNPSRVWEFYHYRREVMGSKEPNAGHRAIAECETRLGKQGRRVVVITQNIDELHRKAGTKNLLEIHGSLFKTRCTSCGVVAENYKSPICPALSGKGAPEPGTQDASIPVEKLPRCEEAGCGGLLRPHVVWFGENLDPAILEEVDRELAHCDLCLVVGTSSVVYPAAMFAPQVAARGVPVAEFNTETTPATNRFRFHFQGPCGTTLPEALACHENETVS
CAL PDZ FP-2 = inhibitors of human CAL PDZ peptide binding | Q9HD26 | purified CAL PDZ, TMR-peptide fluorescence polarization, 1 h | inhibition, % at 24.9 µM | actives 0.92% (n = 300,000) | AID 602252;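 active = mean inhibition of at least 30% with at least half of replicates also reaching 30%; inconclusive = no clear call, values can overlap the other calls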;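 also: 0% = DMSO neutral control and 100% = excess unlabeled competitor peptide PRC23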
ERAP1 HTS inh = blocks human ERAP1 aminopeptidase activity | recombinant ERAP1, Leu-AMC fluorescence, 60 min | actives 0.15% (n = 340,000) | inhibition, % at 10.7 µM;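 active = mean replicate inhibition of at least 30%, or all replicates individually reaching that 30% level; inactive = mean below 30% and not every replicate reaching it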;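 also: 0% = neutral control wells and 100% = L-leucinethiol positive control wells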
Starred values were filed as active, the others as inactive; u = inconclusive; x = no result given; ! = repeats disagree. In the library only some 2.9% were active in any assay of this set; here they are far more common.

SMILES | DENV2 CPE rescue | S100A4 inh HTS | CAL PDZ FP-1 | SIRT5 block | CAL PDZ FP-2 | ERAP1 HTS inh
CC1Cc2ccccc2N1C(=O)COC(=O)c1cc(Br)ccc1O (centres undefined) | 2.6 | 2.2 | -2.6 | 0.5 | -2.8 | -0.6
COc1ccccc1CN(C)C(=O)c1cccc(S(=O)(=O)N2CCCc3ccccc32)c1 | 80.7* | -4.8 | -0.6 | -0.2 | 0.3 | 5.7
CC(C)C#Cc1cnc2c(c1)C(=O)N([C@H](C)CO)C[C@H](C)[C@@H](CN(C)C(=O)CN1CCOCC1)O2 | -3.8 | -16.0 | x | 39.5* | x | 0.5
CCC(=O)N[C@@H]1CC[C@H](CCNC(=O)Nc2ccc(C(F)(F)F)cc2)O[C@H]1CO | 4.0 | 92.3* | x | 4.2 | x | 2.6
Cc1ccc2[nH]c3c(c2c1)CN(C(=O)CN1CCCCC1)CC3 | 13.5 | 1.3 | x | -3.7 | x | 5.8
COc1ccc2c3c(n(C)c2c1)[C@H](CO)N(C(=O)CN1CCOCC1)CC31CCN(C(=O)Nc2cccc(F)c2)CC1 | 32.6* | -39.7 | x | -1.1 | x | -1.5
Cc1cc(C)c2nc(NC(=O)c3ccc(OCC4CCCO4)cc3)sc2c1 (centres undefined) | 7.8 | 0.6 | -1.8 | 2.4 | -1.1 | 0.0
CCOC=C1SC(=S)N(c2ccccc2OC)C1=O | -4.7 | 126.9* | x | -1.3 | x | -2.2
Cc1nn2c3ccccc3nc2c2ccccc12 | x | x | 42.5* | x | x | x
COc1ccc(-c2ccc3c(c2)[C@@H]2[C@@H](CCN2C(=O)C2CCOCC2)[C@@H](CO)N3C)cc1 | 115.0* | x | x | x | x | x
O=C(CCCN1C(=O)/C(=C/c2ccc3c(c2)OCO3)SC1=S)Nc1cccc(C(=O)O)c1 | 5.0 | 1.7 | -3.5 | 2.9 | 0.8 | -36.5
CCC(=O)N1C[C@H](C)[C@H](OC)CN(C)C(=O)c2ccc(NC(=O)NC(C)C)cc2OC[C@H]1C | 69.8* | 3.8 | x | -0.8 | x | 3.1
Cc1ccc(S(=O)(=O)N[C@@H]2CC[C@H](CCNC(=O)C3CC3)O[C@@H]2CO)cc1 | 2.4 | -17.9 | x | 4.6 | x | -2.5
C[C@@H]1CN([C@@H](C)CO)C(=O)c2cccc(NC(=O)Nc3ccccc3)c2O[C@@H]1CN(C)CC1CCCCC1 | 35.9* | 5.5 | x | 9.3 | x | 0.0
COc1ccc(OCC(O)CNC(=O)c2ccc(Br)cc2)cc1 (centres undefined) | x | x | 13.3 | x | 72.2* | x
CO[C@H]1CN(C)C(=O)c2cc(NC(C)=O)ccc2OC[C@@H](C)N(CCC(F)(F)F)C[C@H]1C | -3.2 | 2.2 | x | 16.0* | x | -3.0
COc1ccc(-c2ccccc2)cc1NC(=O)c1cccs1 | 49.4* | -7.7 | 0.8 | 16.4* | 0.1 | -0.8
O=C(NC1CCC1)[C@H]1[C@H](CO)[C@H]2Cn3c(ccc(C4=CCCC4)c3=O)[C@H]2N1C(=O)C1CCC1 | -3.3 | -10.1 | x | -16.8 | x | -2.5
O=S(=O)(N[C@@H]1CC[C@H](CCn2cc(-c3cccnc3)nn2)O[C@H]1CO)c1ccccc1 | 14.7 | -2.8 | x | 8.5 | x | -3.2
CO[C@H]1CN(C)C(=O)c2cc(NC(=O)Nc3ccc(Cl)cc3)ccc2OC[C@@H](C)N(C)C[C@H]1C | 11.7 | 0.0 | x | -0.8 | x | -1.3
C[C@H](CO)N1C[C@H](C)[C@@H](CN(C)S(=O)(=O)c2ccccc2)Oc2ccc(NC(=O)CCCCCC(=O)Nc3ccccc3N)cc2CC1=O | -5.9 | 32.7 | x | -0.3 | x | -0.4
COC(=O)[C@@H]1C[C@@H](C(=O)O)[C@H](C)C1(C)C | -5.2 | 2.1 | 0.8 | x | 42.6* | -2.5
C[C@@H]1CCCCO[C@@H](CN(C)C(=O)Nc2ccc3c(c2)OCO3)[C@@H](C)CN([C@H](C)CO)C(=O)c2cc(NC(=O)Nc3ccc4c(c3)OCO4)ccc2O1 | -3.6 | 8.7 | x | 16.8* | x | 1.1
Nc1c(/C=C2/C=CC(=O)C(O)=C2)c(=O)nc2sc(CC(=O)N3CCCCC3)nn12 | 3.3 | -2.1 | -1.9 | 43.1* | 16.8 | 2.0
O=C(NCC[C@@H]1CC[C@H](NS(=O)(=O)c2ccc(Cl)cc2)[C@@H](CO)O1)c1ccccc1F | 11.9 | -4.9 | x | 2.3 | x | -2.3
SMILES | DENV2 CPE rescue | S100A4 inh HTS | CAL PDZ FP-1 | SIRT5 block | CAL PDZ FP-2 | ERAP1 HTS inh
O=S(=O)(N[C@H]1CC[C@H](CCn2cc(C3CC3)nn2)O[C@@H]1CO)c1ccc(Cl)cc1 | -5.9 | -15.2 | x | 4.3 | x | -2.2
CCN=C1NC(c2ccccc2C(F)(F)F)C(C(=O)OC)=C(C)N1C (centres undefined) | 20.9* | -10.8 | x | -0.1 | x | 4.0
Cc1cccc(S(=O)(=O)N2CC[C@@H]3[C@@H](CO)N(C)c4ccc(Br)cc4[C@@H]32)c1 | -4.6 | 6.4 | x | x | x | 0.3
C[C@H]1CN([C@@H](C)CO)C(=O)c2cccc(NC(=O)C3CCOCC3)c2O[C@@H]1CN(C)S(C)(=O)=O | 11.0 | 12.1 | x | -1.9 | x | -2.7
CO[C@H]1CN(C)C(=O)c2ccc(NC(=O)Nc3ccccc3)cc2OC[C@H](C)NC[C@@H]1C | 31.6* | -42.3 | x | -1.7 | x | -2.5
Fc1ccc(Cn2c(-c3cscn3)nc3ccccc32)c(Cl)c1 | x | x | x | x | -4.1 | x
CC(=O)c1ccc(Oc2ncnc(N)c2[N+](=O)[O-])cc1 | -1.6 | -3.8 | -0.5 | 1.0 | -2.0 | -1.6
O=C(c1cnn(-c2ccccc2)c1)c1ccccc1O | x | x | -0.5 | x | -3.4 | x
CN(C)CCCNc1cc(O)c2ncccc2c1 | 56.8* | 26.2 | -0.1 | 0.1 | -0.6 | 4.5
C[C@H]1CN([C@@H](C)CO)C(=O)c2cc(C3=CCCC3)cnc2O[C@H]1CN(C)C(=O)CN1CCOCC1 | -0.7 | 15.9 | x | -6.0 | x | -2.2
Cc1ccccc1S(=O)(=O)N1C[C@@H](O)COC[C@@H]2O[C@H](CC(=O)N3CCCCC3)CC[C@H]21 | 109.9* | 2.1 | x | -2.5 | x | 3.1
C[C@H]1CCCCO[C@@H](CN(C)Cc2ccc(C(F)(F)F)cc2)[C@@H](C)CN([C@@H](C)CO)C(=O)c2cc(NC(=O)CCCN(C)C)ccc2O1 | -10.9 | 1.6 | x | -1.1 | x | -1.0
O=C(CS(=O)(=O)c1ccccc1)c1cc2cc(F)ccc2oc1=O | x | x | -1.0 | x | 78.8* | x
O=C(c1ccccc1)N1CC[C@@H]2[C@H](CO)Nc3ccc(-c4ccc(F)cc4)cc3[C@@H]21 | 32.3* | x | x | x | x | x
Cc1cccc(S(=O)(=O)N2CC[C@@H]3[C@@H](CO)Nc4ccc(C#Cc5ccccc5F)cc4[C@@H]32)c1 | -8.7 | 4.7 | x | -1.4 | x | -1.4
CC(=O)O[C@H]1CC[C@@]2(C)[C@@H](CC[C@H]3[C@@H]4CC[C@H](C(C)O)[C@@]4(C)CC(=O)[C@@H]32)C1 (some centres undefined) | 37.3* | -1.2 | -0.8 | 22.6* | -0.3 | -3.2
COc1ccc(NC(=O)N[C@@H]2CC[C@H](CC(=O)NCc3ccccn3)O[C@@H]2CO)cc1 | -2.9 | 7.7 | x | 0.7 | x | -2.2
COC(=O)[C@H](CC(C)C)N1Cc2cc(OC)cc(OC)c2-c2ccccc2S1(=O)=O | 9.5 | -3.3 | -0.3 | x | 51.1* | x
O=C(/C=C/c1ccc(F)cc1)N1CCCN(C(=O)/C=C/c2ccc(F)cc2)CC1 | x | x | -1.0 | x | -1.5 | x
